# Results reported in ChEMBL document CHEMBL3751847, “Novel naphtho[2,1-d]oxazole-4,5-diones as NQO1 substrates with improved aqueous solubility: Design, synthesis, and in vivo antitumor evaluation” (Bioorg Med Chem, 2016).
# Active and inactive are the calls of the source. The calls are words filed in the database; no cut-off is given here.
# System: A549
# Assay: Antitumor activity against human A549 cells xenografted in athymic nude mouse assessed as tumor growth inhibition at 15 mg/kg, iv administered every other day over 21 days relative to vehicle control
# Format: functional, organism-based
# Conditions: not given
# Method in brief: (§1)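 Athymic nude mice (7–8 weeks) given 5 × 10^6 log-phase A549 cells in the flank; randomized at mean tumor ~100 mm3 (5 mice/group) to vehicle, 15 or 30 mg/kg test agent in dilute HCl buffer pH 3, or positive control in saline; tail-vein injection every other day for three weeks. Caliper volume = a × b²/2, measured daily; wet tumor weight after euthanasia. TGI from weight; T/C = RTV(treated)/RTV(control) × 100, RTV = VT/V0.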
row,SMILES,TGI
1,O=C1C(=O)c2nc(CN3CCN(Cc4ccccc4)CC3)oc2-c2ccccc21,Active

# System: A549
# Assay: Antitumor activity against human A549 cells xenografted in athymic nude mouse assessed as tumor growth inhibition at 30 mg/kg, iv administered every other day over 21 days relative to vehicle control
# Format: functional
# Conditions: 504 h, read-out: TGI
# Method in brief: as §1
row,SMILES,inhibition in vivo at 30 mg/kg [%]
1,CC1(C)CCC2=C(O1)c1ccccc1C(=O)C2=O [LAPACHONE],70.1
2,O=C1C(=O)c2nc(CN3CCN(Cc4ccccc4)CC3)oc2-c2ccccc21,55.6

# System: not listed separately
# Assay: Intrinsic aqueous solubility of compound by Avdeef-Bucher potentiometric titration assay
# Format: physicochemical
# Conditions: aqueous solution; read-out: Intrinsic_solubility
# Method in brief: (§2)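 Neutral aqueous solubility and log D at pH 7.4 by Avdeef–Bucher potentiometric titration on a Gemini Profiler.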
row,SMILES,solubility [µg/mL]
1,O=C1C(=O)c2nc(CNc3cccc(F)c3)oc2-c2ccccc21,44
2,O=C1C(=O)c2nc(CN3CCN(Cc4ccccc4)CC3)oc2-c2ccccc21,125
3,O=C1C(=O)c2nc(CNc3ccc(Cl)cc3)oc2-c2ccccc21,38

# System: NCI-H596
# Assay: Cytotoxicity against NQO1-deficient human NCI-H596 cells after 2 hrs by MTT assay
# Format: cell-based
# Conditions: NCI-H596, 2 h
# Method in brief: (§3)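 MTT assay: cells in RPMI 1640 + 10% FBS seeded at 10,000 cells/mL, attached 16 h, exposed to compound in triplicate for 2 h, washed out, then grown 72 h at 37 °C, 5% CO2; MTT 4 h, formazan in DMSO, A560. Dicoumarol cotreatment 25 µmol·L-1 for 2 h. IC50 from semilog plots of percent control.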
row,SMILES,IC50 [µM]
1,O=C1C(=O)c2nc(CN3CCN(Cc4ccccc4)CC3)oc2-c2ccccc21,57

# System: A549
# Assay: Ratio of IC50 for human A549 cells expressing NQO1 in presence of NQO1 inhibitor dicoumarol to IC50 for human A549 cells expressing NQO1 in absence of NQO1 inhibitor dicoumarol
# Format: functional
# Conditions: not given
# Method in brief: (§4)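 IC50 ratios from the 2 h-exposure/72 h MTT assay: A549 IC50 with 25 µmol·L-1 dicoumarol cotreatment divided by IC50 without; or H596 IC50 divided by A549 IC50.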
row,SMILES,Ratio IC50
1,O=C1C(=O)c2nc(CN3CCN(Cc4ccccc4)CC3)oc2-c2ccccc21,>7

# Biological target: T1, NAD(P)H dehydrogenase [quinone] 1 (Homo sapiens, UniProt P15559)
# Assay: Binding affinity to recombinant human NQO1 assessed as induction of ROS generation by measuring reduction of cytochrome C per min per mg of NQO1 by spectrophotometric analysis
# Conditions: not given
# Method in brief: (§5)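 Superoxide via cytochrome c reduction at 550 nm: 30 µmol·L-1 cytochrome c, 0.2 mmol·L-1 NADPH, recombinant human NQO1 0.1–3.0 µg/mL, quinone 25 µmol·L-1 in 25 mmol·L-1 Tris-HCl pH 7.4 with 0.7 mg/mL BSA and 0.1% Tween-20; dicoumarol 25 µmol·L-1 where stated. Initial rates from linear 0–30 s; at least triplicate.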
# T1 sequence (P15559 whole entry): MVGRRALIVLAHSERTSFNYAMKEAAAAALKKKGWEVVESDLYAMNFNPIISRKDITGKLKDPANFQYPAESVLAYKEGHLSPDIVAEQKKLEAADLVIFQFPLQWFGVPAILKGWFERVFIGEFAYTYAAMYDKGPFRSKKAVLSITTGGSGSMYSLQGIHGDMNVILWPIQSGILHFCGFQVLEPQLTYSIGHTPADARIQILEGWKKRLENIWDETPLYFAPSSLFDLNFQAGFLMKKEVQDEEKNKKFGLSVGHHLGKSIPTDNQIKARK
row,SMILES,Activity
1,CC1(C)CCC2=C(O1)c1ccccc1C(=O)C2=O [LAPACHONE],Active
2,O=C1C(=O)c2nc(CN3CCN(Cc4ccccc4)CC3)oc2-c2ccccc21,Active

# System: A549
# Assay: Antitumor activity against human A549 cells xenografted in athymic nude mouse assessed as tumor proliferation rate at 30 mg/kg, iv administered every other day over 21 days relative to vehicle-treated control
# Format: functional
# Conditions: not given
# Method in brief: as §1
row,SMILES,T/C [%]
1,CC1(C)CCC2=C(O1)c1ccccc1C(=O)C2=O [LAPACHONE],29.5
2,O=C1C(=O)c2nc(CN3CCN(Cc4ccccc4)CC3)oc2-c2ccccc21,41.4

# System: A549
# Assay: Cytotoxicity against human A549 cells expressing NQO1 after 2 hrs in presence of dicoumarol by MTT assay
# Format: functional, cell-based
# Conditions: A549, 2 h
# Method in brief: as §3
row,SMILES,IC50 [µM]
1,O=C1C(=O)c2nc(CN3CCN(Cc4ccccc4)CC3)oc2-c2ccccc21,64

# System: A549
# Assay: Cytotoxicity against human A549 cells expressing NQO1 after 2 hrs by MTT assay
# Format: functional, cell-based
# Conditions: A549, 2 h
# Method in brief: as §3
row,SMILES,IC50 [µM]
1,O=C1C(=O)c2nc(CNc3cccc(F)c3)oc2-c2ccccc21,5.2
2,O=C1C(=O)c2nc(CN3CCOCC3)oc2-c2ccccc21,6.9
3,CCc1nc2c(o1)-c1ccccc1C(=O)C2=O,7.6
4,COc1ccc(NCc2nc3c(o2)-c2ccccc2C(=O)C3=O)cc1,13
5,CC1(C)CCC2=C(O1)c1ccccc1C(=O)C2=O [LAPACHONE],3.7
6,O=C1C(=O)c2nc(CN3CCN(c4ccccc4)CC3)oc2-c2ccccc21,7.6
7,Cc1ccc(NCc2nc3c(o2)-c2ccccc2C(=O)C3=O)cc1,12
8,COc1ccccc1NCc1nc2c(o1)-c1ccccc1C(=O)C2=O,11
9,O=C1C(=O)c2nc(CN3CCN(Cc4ccccc4)CC3)oc2-c2ccccc21,4.6
10,O=C1C(=O)c2nc(CNc3ccc(Cl)cc3)oc2-c2ccccc21,19
11,COc1cccc(NCc2nc3c(o2)-c2ccccc2C(=O)C3=O)c1,15
12,Cc1nc2c(o1)-c1ccccc1C(=O)C2=O,20
13,CN(C)Cc1nc2c(o1)-c1ccccc1C(=O)C2=O,8.7

# System: not listed separately
# Assay: Cytotoxicity against human L02 cells after 2 hrs by MTT assay
# Format: cell-based
# Conditions: L02, 2 h
# Method in brief: as §3
row,SMILES,IC50 [µM]
1,O=C1C(=O)c2nc(CN3CCN(Cc4ccccc4)CC3)oc2-c2ccccc21,70

# System: not listed separately
# Assay: Solubility of compound in diluted hydrochloric acid buffer solution at pH 3 at 25 deg C for 8 hrs
# Format: physicochemical
# Conditions: not given
# Method in brief: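 Compounds shaken in diluted hydrochloric acid buffer at pH 3, 25 °C for 8 h.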
row,SMILES,solubility at 8 h [µg/mL]
1,O=C1C(=O)c2nc(CNc3cccc(F)c3)oc2-c2ccccc21,< 100
2,O=C1C(=O)c2nc(CN3CCOCC3)oc2-c2ccccc21,> 100
3,COc1ccc(NCc2nc3c(o2)-c2ccccc2C(=O)C3=O)cc1,> 100
4,CC1(C)CCC2=C(O1)c1ccccc1C(=O)C2=O [LAPACHONE],< 100
5,O=C1C(=O)c2nc(CN3CCN(c4ccccc4)CC3)oc2-c2ccccc21,> 100
6,Cc1ccc(NCc2nc3c(o2)-c2ccccc2C(=O)C3=O)cc1,> 100
7,COc1ccccc1NCc1nc2c(o1)-c1ccccc1C(=O)C2=O,> 100
8,O=C1C(=O)c2nc(CN3CCN(Cc4ccccc4)CC3)oc2-c2ccccc21,> 500
9,O=C1C(=O)c2nc(CNc3ccc(Cl)cc3)oc2-c2ccccc21,< 100
10,COc1cccc(NCc2nc3c(o2)-c2ccccc2C(=O)C3=O)c1,> 100
11,CN(C)Cc1nc2c(o1)-c1ccccc1C(=O)C2=O,> 100

# Biological target: T1, NAD(P)H dehydrogenase [quinone] 1
# Assay: Binding affinity to recombinant human NQO1 assessed as induction of ROS generation by measuring reduction of cytochrome C per min per mg of NQO1 by spectrophotometric analysis in presence of NQO1 inhibitor dicoumarol
# Conditions: not given
# Method in brief: as §5
row,SMILES,Activity
1,O=C1C(=O)c2nc(CN3CCN(Cc4ccccc4)CC3)oc2-c2ccccc21,Not Active

# System: not listed separately
# Assay: Lipophilicity, log D of compound at pH 7.4
# Format: physicochemical
# Conditions: buffer
# Method in brief: as §2
row,SMILES,logD
1,O=C1C(=O)c2nc(CNc3cccc(F)c3)oc2-c2ccccc21,3.18
2,CC1(C)CCC2=C(O1)c1ccccc1C(=O)C2=O [LAPACHONE],2.85
3,O=C1C(=O)c2nc(CN3CCN(Cc4ccccc4)CC3)oc2-c2ccccc21,1.88
4,O=C1C(=O)c2nc(CNc3ccc(Cl)cc3)oc2-c2ccccc21,2.65

# System: Mus musculus
# Assay: Hepatotoxicity in athymic nude mouse at 15 to 30 mg/kg, iv administered every other day over 21 days relative to vehicle control
# Format: toxicity, organism-based
# Conditions: in vivo, 504 h
# Method in brief: (§6)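 A549 xenograft nude mice, 5/group, dosed 15 or 30 mg/kg by tail vein every other day for three weeks in dilute HCl buffer pH 3; vehicle group as reference. Body weight tracked over treatment; liver examined for toxic signs.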
row,SMILES,Activity
1,O=C1C(=O)c2nc(CN3CCN(Cc4ccccc4)CC3)oc2-c2ccccc21,Non-toxic

# System: Mus musculus
# Assay: Toxicity in athymic nude mouse assessed as body weight loss at 15 to 30 mg/kg, iv administered every other day over 21 days relative to vehicle control
# Format: organism-based
# Conditions: in vivo, 504 h
# Method in brief: as §6
row,SMILES,Activity
1,O=C1C(=O)c2nc(CN3CCN(Cc4ccccc4)CC3)oc2-c2ccccc21,Non-toxic

# System: A549
# Assay: Antitumor activity against human A549 cells xenografted in athymic nude mouse assessed as tumor volume at 30 mg/kg, iv administered every other day over 21 days (reference value: 1085.8 +/- 298.3 mm'3)
# Format: functional
# Conditions: not given
# Method in brief: as §1
row,SMILES,Activity [mm3]
1,O=C1C(=O)c2nc(CN3CCN(Cc4ccccc4)CC3)oc2-c2ccccc21,440.8

# System: not listed separately
# Assay: Selectivity ratio of IC50 for NQO1-deficient human NCI-H596 cells to IC50 for human A549 cells expressing NQO1
# Format: cell-based
# Conditions: not given
# Method in brief: as §4
row,SMILES,Ratio IC50
1,O=C1C(=O)c2nc(CN3CCN(Cc4ccccc4)CC3)oc2-c2ccccc21,> 12

# Biological target: T1, NAD(P)H dehydrogenase [quinone] 1
# Assay: Drug metabolism assessed as recombinant human NQO1-mediated NADPH oxidation to NADP+ per micromol of protein preincubated for 3 mins followed by NADPH addition measured at 2 s intervals for 5 mins by enzyme labelling instrument-based assay
# Format: ADME
# Conditions: not given
# Method in brief: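 NADPH recycling assay: quinones 0.1–50 µmol·L-1 with recombinant human NQO1 1.4 µg/mL in 50 mmol·L-1 potassium phosphate pH 7.4, 3 min preincubation, reaction started with NADPH 400 µmol·L-1; A340 every 2 s for 5 min at 22–25 °C. Slopes from linear 20 s–1 min, compared with no-compound reactions; at least triplicate.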
row,SMILES,Drug metabolism [µmol/min]
1,O=C1C(=O)c2nc(CNc3cccc(F)c3)oc2-c2ccccc21,1391
2,O=C1C(=O)c2nc(CN3CCOCC3)oc2-c2ccccc21,686
3,CCc1nc2c(o1)-c1ccccc1C(=O)C2=O,955
4,COc1ccc(NCc2nc3c(o2)-c2ccccc2C(=O)C3=O)cc1,1063
5,CC1(C)CCC2=C(O1)c1ccccc1C(=O)C2=O [LAPACHONE],1210
6,O=C1C(=O)c2nc(CN3CCN(c4ccccc4)CC3)oc2-c2ccccc21,1139
7,Cc1ccc(NCc2nc3c(o2)-c2ccccc2C(=O)C3=O)cc1,968
8,COc1ccccc1NCc1nc2c(o1)-c1ccccc1C(=O)C2=O,990
9,O=C1C(=O)c2nc(CN3CCN(Cc4ccccc4)CC3)oc2-c2ccccc21,1360
10,O=C1C(=O)c2nc(CNc3ccc(Cl)cc3)oc2-c2ccccc21,1522
11,COc1cccc(NCc2nc3c(o2)-c2ccccc2C(=O)C3=O)c1,955
12,Cc1nc2c(o1)-c1ccccc1C(=O)C2=O,1202
13,CN(C)Cc1nc2c(o1)-c1ccccc1C(=O)C2=O,939
